{
  "source": "ChEMBL document CHEMBL1795219",
  "about": "“4-alkoxy-3-arylfuran-2(5H)-ones as inhibitors of tyrosyl-tRNA synthetase: synthesis, molecular docking and antibacterial evaluation” (Bioorg Med Chem, 2011)",
  "note": "pIC50: −log10 of the molar value.",
  "data": [
    {"tested_on": "not listed separately", "experiment": "Inhibition of Staphylococcus aureus TyrRS expressed in Escherichia coli using L-[ring-3,5-3H] tyrosine preincubated for 10 mins by scintillation counting", "conditions": "not given", "in_short": "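Aminoacylation assay with purified TyrRS (0.2 nM). Enzyme preincubated with a range of inhibitor concentrations for 10 min at room temperature, then prewarmed mix added at 37 °C. Final mix: 100 mM Tris/Cl pH 7.9, 50 mM KCl, 16 mM MgCl2, 5 mM ATP, 3 mM DTT, 4 mg/ml E. coli MRE600 tRNA, 10 uM tritiated L-tyrosine. Stopped at intervals in ice-cold 7% TCA, filtered, scintillation counted. Rate linear, under 50% tRNA acylation. IC50 is the concentration halving activity.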", "values": [
      {"smiles": "O=C1OCC(OCCN2CCOCC2)=C1c1cccc(O)c1", "pIC50": 4.59},
      {"smiles": "O=C1OCC(OCCNCc2ccccc2)=C1c1ccccc1", "pIC50": "< 4.00"},
      {"smiles": "O=C1OCC(OCCNC2CCCCC2)=C1c1ccccc1", "pIC50": 4.06},
      {"smiles": "O=C1OCC(OCCN2CCOCC2)=C1c1ccc(Cl)cc1", "pIC50": 6.21},
      {"smiles": "CCCCNCCOC1=C(c2ccccc2)C(=O)OC1", "pIC50": 4.14},
      {"smiles": "CCCNCCOC1=C(c2ccccc2)C(=O)OC1", "pIC50": 4.54},
      {"smiles": "COc1ccc(C2=C(OCCNC3CCCCC3)COC2=O)cc1OC", "pIC50": "< 4.00"},
      {"smiles": "O=C1OCC(OCCN2CCCCC2)=C1c1ccccc1", "pIC50": 4.27},
      {"smiles": "COc1ccc(C2=C(OCCN3CCN(C)CC3)COC2=O)cc1OC", "pIC50": "< 4.00"},
      {"smiles": "CN1CCN(CCOC2=C(c3ccccc3)C(=O)OC2)CC1", "pIC50": 5.07},
      {"smiles": "O=C1OCC(OCCN2CCCC2)=C1c1ccccc1", "pIC50": 4.45},
      {"smiles": "CN1CCN(CCOC2=C(c3ccc(Cl)c(Cl)c3)C(=O)OC2)CC1", "pIC50": "< 4.00"},
      {"smiles": "COc1cccc(C2=C(OCCN3CCOCC3)COC2=O)c1", "pIC50": 4.43},
      {"smiles": "O=C1OCC(OCCN2CCOCC2)=C1c1ccccc1", "pIC50": 5.21},
      {"smiles": "COc1ccc(C2=C(OCCN3CCOCC3)COC2=O)cc1", "pIC50": 4.48},
      {"smiles": "O=C1OCC(OCCN2CCOCC2)=C1c1cccc(Br)c1", "pIC50": 4.61},
      {"smiles": "O=C1OCC(OCCN2CCOCC2)=C1c1cccc(Cl)c1", "pIC50": 4.69},
      {"smiles": "O=C1OCC(OCCN2CCCCC2)=C1c1ccc(F)c(F)c1", "pIC50": "< 4.00"},
      {"smiles": "O=C1OCC(OCCN2CCOCC2)=C1c1ccc(O)cc1", "pIC50": 7.00},
      {"smiles": "COc1ccc(C2=C(OCCN3CCCCC3)COC2=O)cc1OC", "pIC50": "< 4.00"},
      {"smiles": "O=C1OCC(OCCNNc2ccc([N+](=O)[O-])cc2)=C1c1ccccc1", "pIC50": "< 4.00"},
      {"smiles": "O=C1OCC(OCCN2CCOCC2)=C1c1ccc(Br)cc1", "pIC50": 5.62}
    ]},
    {"tested_on": "Candida albicans", "experiment": "Antibacterial activity against Candida albicans ATCC 10231 after 48 hrs by MTT colorimetric method", "assay_type": "functional", "conditions": "ATCC 10231, 48 h", "units": {"MIC50": "µg/mL"}, "values": [
      {"smiles": "O=C1OCC(OCCN2CCOCC2)=C1c1cccc(O)c1", "MIC50": 47.2},
      {"smiles": "O=C1OCC(OCCN2CCOCC2)=C1c1ccc(Cl)cc1", "MIC50": 2.9},
      {"smiles": "CCCNCCOC1=C(c2ccccc2)C(=O)OC1", "MIC50": "> 50"},
      {"smiles": "CN1CCN(CCOC2=C(c3ccccc3)C(=O)OC2)CC1", "MIC50": "> 50"},
      {"smiles": "COc1cccc(C2=C(OCCN3CCOCC3)COC2=O)c1", "MIC50": "> 50"},
      {"smiles": "O=C1OCC(OCCN2CCOCC2)=C1c1ccccc1", "MIC50": 34.2},
      {"smiles": "O=C1OCC(OCCN2CCOCC2)=C1c1cccc(Br)c1", "MIC50": "> 50"},
      {"smiles": "O=C1OCC(OCCN2CCOCC2)=C1c1ccc(O)cc1", "MIC50": 1.1},
      {"smiles": "O=C1OCC(OCCN2CCOCC2)=C1c1ccc(Br)cc1", "MIC50": 12.7},
      {"smiles": "CC(=O)N1CCN(c2ccc(OCC3COC(Cn4ccnc4)(c4ccc(Cl)cc4Cl)O3)cc2)CC1", "note": "(configuration not stated) [KETOCONAZOLE]", "MIC50": 3.8}
    ]},
    {"tested_on": "Bacillus subtilis", "experiment": "Antibacterial activity against Bacillus subtilis ATCC 6633 after 24 hrs by MTT colorimetric method", "assay_type": "functional", "conditions": "ATCC 6633, 24 h", "units": {"MIC50": "µg/mL"}, "values": [
      {"smiles": "O=C1OCC(OCCN2CCOCC2)=C1c1cccc(O)c1", "MIC50": 47.4},
      {"smiles": "O=C1OCC(OCCN2CCOCC2)=C1c1ccc(Cl)cc1", "MIC50": 8.6},
      {"smiles": "CCCNCCOC1=C(c2ccccc2)C(=O)OC1", "MIC50": "> 50"},
      {"smiles": "CN1CCN(CCOC2=C(c3ccccc3)C(=O)OC2)CC1", "MIC50": "> 50"},
      {"smiles": "COc1cccc(C2=C(OCCN3CCOCC3)COC2=O)c1", "MIC50": "> 50"},
      {"smiles": "O=C1OCC(OCCN2CCOCC2)=C1c1ccccc1", "MIC50": 47.4},
      {"smiles": "O=C1OCC(OCCN2CCOCC2)=C1c1cccc(Br)c1", "MIC50": "> 50"},
      {"smiles": "O=C1OCC(OCCN2CCOCC2)=C1c1ccc(O)cc1", "MIC50": 2.1},
      {"smiles": "O=C1OCC(OCCN2CCOCC2)=C1c1ccc(Br)cc1", "MIC50": 15.8},
      {"smiles": "NC[C@H]1O[C@H](O[C@H]2[C@H](O)[C@@H](O[C@H]3O[C@H](CO)[C@@H](O)[C@H](N)[C@H]3O)[C@H](N)C[C@@H]2N)[C@H](O)[C@@H](O)[C@@H]1O", "note": "[KANAMYCIN]", "MIC50": 0.48}
    ]},
    {"tested_on": "Staphylococcus aureus", "experiment": "Antibacterial activity against Staphylococcus aureus ATCC 25923 after 24 hrs by MTT colorimetric method", "assay_type": "functional", "conditions": "ATCC 25923, 24 h", "units": {"MIC50": "µg/mL"}, "values": [
      {"smiles": "O=C1OCC(OCCN2CCOCC2)=C1c1cccc(O)c1", "MIC50": 34.3},
      {"smiles": "O=C1OCC(OCCN2CCOCC2)=C1c1ccc(Cl)cc1", "MIC50": 1.3},
      {"smiles": "CCCNCCOC1=C(c2ccccc2)C(=O)OC1", "MIC50": 34.3},
      {"smiles": "CN1CCN(CCOC2=C(c3ccccc3)C(=O)OC2)CC1", "MIC50": 16.5},
      {"smiles": "COc1cccc(C2=C(OCCN3CCOCC3)COC2=O)c1", "MIC50": 40.8},
      {"smiles": "O=C1OCC(OCCN2CCOCC2)=C1c1ccccc1", "MIC50": 10.4},
      {"smiles": "O=C1OCC(OCCN2CCOCC2)=C1c1cccc(Br)c1", "MIC50": 25.5},
      {"smiles": "O=C1OCC(OCCN2CCOCC2)=C1c1ccc(O)cc1", "MIC50": 0.23},
      {"smiles": "O=C1OCC(OCCN2CCOCC2)=C1c1ccc(Br)cc1", "MIC50": 3},
      {"smiles": "NC[C@H]1O[C@H](O[C@H]2[C@H](O)[C@@H](O[C@H]3O[C@H](CO)[C@@H](O)[C@H](N)[C@H]3O)[C@H](N)C[C@@H]2N)[C@H](O)[C@@H](O)[C@@H]1O", "note": "[KANAMYCIN]", "MIC50": 1.2}
    ]},
    {"tested_on": "Escherichia coli", "experiment": "Antibacterial activity against Escherichia coli ATCC 35218 after 24 hrs by MTT colorimetric method", "assay_type": "functional", "conditions": "ATCC 35218, 24 h", "units": {"MIC50": "µg/mL"}, "values": [
      {"smiles": "O=C1OCC(OCCN2CCOCC2)=C1c1cccc(O)c1", "MIC50": "> 50"},
      {"smiles": "O=C1OCC(OCCN2CCOCC2)=C1c1ccc(Cl)cc1", "MIC50": "> 50"},
      {"smiles": "CCCNCCOC1=C(c2ccccc2)C(=O)OC1", "MIC50": "> 50"},
      {"smiles": "CN1CCN(CCOC2=C(c3ccccc3)C(=O)OC2)CC1", "MIC50": "> 50"},
      {"smiles": "COc1cccc(C2=C(OCCN3CCOCC3)COC2=O)c1", "MIC50": "> 50"},
      {"smiles": "O=C1OCC(OCCN2CCOCC2)=C1c1ccccc1", "MIC50": "> 50"},
      {"smiles": "O=C1OCC(OCCN2CCOCC2)=C1c1cccc(Br)c1", "MIC50": "> 50"},
      {"smiles": "CC1(C)S[C@@H]2[C@H](NC(=O)Cc3ccccc3)C(=O)N2[C@H]1C(=O)O", "note": "[PENICILLIN G]", "MIC50": 2.7},
      {"smiles": "O=C1OCC(OCCN2CCOCC2)=C1c1ccc(O)cc1", "MIC50": "> 50"},
      {"smiles": "O=C1OCC(OCCN2CCOCC2)=C1c1ccc(Br)cc1", "MIC50": "> 50"}
    ]}
  ]
}
